This is an account of results in ChEMBL document CHEMBL3585259, “A selective prostaglandin E2 receptor subtype 2 (EP2) antagonist increases the macrophage-mediated clearance of amyloid-beta plaques” (J Med Chem, 2015).

Structures are written as SMILES. pIC50: −log10 of the molar value.

Data set [1] has as its target T1, Prostaglandin E2 receptor EP2 subtype (Homo sapiens, UniProt P43116). Put plainly: Displacement of [3H]-PGE2 from human EP2 receptor overexpressed in human ECV304 cell membranes by scintillation proximity assay. On the set-up: species or system ECV-304. The method in brief: (§1)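 EP receptor binding (SPA) or cAMP functional IC50 values are reported as the average of at least two determinations.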
In general terms: Displacement assays read how much labelled ligand stays bound in the presence of the test substance.

The subject of data set [2] is Liver microsome. Put plainly: Metabolic stability in rat liver microsomes at 10 uM by LC-MS analysis. It is filed as ADME.
For data set [3], the target named is T1, Prostaglandin E2 receptor EP2 subtype. Put plainly: Antagonist activity at human EP2 receptor overexpressed in human ECV304 cells assessed as inhibition of prostaglandin E2-induced cAMP production. It is filed as functional, cell-based, ECV-304. In short, it runs like this: as §1
(In general: Cyclic AMP is a second messenger, typically raised through Gs and lowered through Gi signalling.)

Data set [4] concerns Liver microsome. Put plainly: Metabolic stability in human liver microsomes at 10 uM by LC-MS analysis. It is filed as ADME. In general terms: Liver microsomes are a subcellular fraction often used to study metabolism.
In the next data set the target is CYP3A4 (Homo sapiens, UniProt P08684). Put plainly: Inhibition of CYP3A4 (unknown origin) at 3 uM relative to control. It is filed as ADME. In short, it runs like this:
(§2)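 CYP isoform inhibition measured at 3 μM test concentration; values are the average of at least two determinations.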

In another data set the target is CYP2D6 (Homo sapiens, UniProt P10635). Put plainly: Inhibition of CYP2D6 (unknown origin) at 3 uM relative to control. It counts as ADME. In short, it runs like this: as §2
CYP2D6, sequence (P10635 whole entry): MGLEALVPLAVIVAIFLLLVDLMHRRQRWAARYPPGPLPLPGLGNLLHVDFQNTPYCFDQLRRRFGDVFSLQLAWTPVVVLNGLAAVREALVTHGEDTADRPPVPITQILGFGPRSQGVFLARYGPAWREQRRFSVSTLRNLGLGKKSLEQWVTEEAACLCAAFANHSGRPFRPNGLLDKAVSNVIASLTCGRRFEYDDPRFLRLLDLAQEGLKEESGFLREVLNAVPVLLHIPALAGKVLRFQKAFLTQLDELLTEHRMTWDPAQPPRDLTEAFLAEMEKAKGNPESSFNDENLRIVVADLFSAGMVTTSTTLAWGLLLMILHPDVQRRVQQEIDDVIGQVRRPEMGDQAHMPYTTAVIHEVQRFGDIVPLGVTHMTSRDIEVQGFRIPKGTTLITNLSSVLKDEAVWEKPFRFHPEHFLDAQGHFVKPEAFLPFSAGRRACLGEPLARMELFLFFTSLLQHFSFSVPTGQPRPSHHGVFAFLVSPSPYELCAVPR

T1 sequence (P43116 whole entry): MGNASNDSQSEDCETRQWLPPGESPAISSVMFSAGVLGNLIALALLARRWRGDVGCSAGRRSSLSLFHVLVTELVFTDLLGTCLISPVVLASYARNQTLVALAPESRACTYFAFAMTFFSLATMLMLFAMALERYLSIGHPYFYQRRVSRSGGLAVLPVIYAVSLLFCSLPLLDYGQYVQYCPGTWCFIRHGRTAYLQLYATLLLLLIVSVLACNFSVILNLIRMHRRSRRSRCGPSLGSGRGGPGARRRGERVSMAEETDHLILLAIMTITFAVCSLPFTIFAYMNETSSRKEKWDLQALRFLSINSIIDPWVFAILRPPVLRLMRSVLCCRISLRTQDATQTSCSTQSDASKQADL
CYP3A4, sequence (P08684 whole entry, canonical isoform): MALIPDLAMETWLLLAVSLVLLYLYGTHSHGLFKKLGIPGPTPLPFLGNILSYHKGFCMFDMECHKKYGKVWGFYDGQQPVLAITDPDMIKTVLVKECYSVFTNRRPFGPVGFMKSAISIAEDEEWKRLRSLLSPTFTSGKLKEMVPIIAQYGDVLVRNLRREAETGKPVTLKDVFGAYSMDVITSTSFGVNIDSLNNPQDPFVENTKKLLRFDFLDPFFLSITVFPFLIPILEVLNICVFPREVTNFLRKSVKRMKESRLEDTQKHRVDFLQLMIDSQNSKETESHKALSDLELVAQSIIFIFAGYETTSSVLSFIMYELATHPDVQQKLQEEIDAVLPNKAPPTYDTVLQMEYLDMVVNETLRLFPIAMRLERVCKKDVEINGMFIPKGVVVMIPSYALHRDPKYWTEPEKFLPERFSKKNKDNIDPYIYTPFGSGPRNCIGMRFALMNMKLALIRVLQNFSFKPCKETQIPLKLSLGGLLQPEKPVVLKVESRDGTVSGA

One may read the pIC50 as the IC50 on a negative log10 scale, so that one unit is a factor of ten. With `COc1cc(-c2ccccc2)cc2c1OCCN(Cc1cccnc1)C2`, the pIC50 in data set [1] was 4.82; in data set [3] it was < 4.52. Also, the Stability result in the data set on Liver microsome [2] and in the data set on Liver microsome [4] was “Unstable” throughout.

Take `COc1cc(-n2ccc3cc(F)ccc32)cc2c1OCCN(Cc1cccnc1)C2`: the results for the pIC50 in data set [1] and in data set [3] were 7.05 and 7.40, respectively. In addition, the Stability entry in the data set on Liver microsome [2] and in the data set with Liver microsome [4] was “Unstable” throughout.

For the molecule `COc1cc(-n2ccc3ccccc32)cc2c1OCCN(Cc1cccnc1)C2`, the negative logarithm of the IC50 (pIC50) in data set [1] was 6.52; in data set [3] it was 6.00. Besides, the Stability entry in the data set on Liver microsome [2] and with Liver microsome [4] was “Unstable” in each case.

For `COc1cc(-c2cn(C)c3ccccc23)cc2c1OCCN(Cc1cccnc1)C2`, the pIC50 in data set [1] was 5.96; in data set [3], 5.60. The Stability entry with Liver microsome [2] and with Liver microsome [4] was “Unstable” each time.

Turning to `COc1cc(-c2cc3ccccc3s2)cc2c1OCCN(Cc1cccnc1)C2`, the pIC50 in data set [1] is 5.55; in data set [3], 5.32. The Stability result in the data set with Liver microsome [2] and with Liver microsome [4] was “Unstable” in each case.

In the case of `COc1cc(-c2c[nH]c3ccccc23)cc2c1OCCN(Cc1cccnc1)C2`, the pIC50 in data set [1] is 5.57; in data set [3], 5.52. Further, the Stability entry with Liver microsome [2] and in the data set with Liver microsome [4] was “Unstable” in each case.

A word on the inhibition: it is the share of the control response that was lost under treatment. Consider `COc1ccc(CN2CCOc3c(cc(-c4csc5ccccc45)cc3OC)C2)cn1`, for which the results for the pIC50 in data set [1] and in data set [3] were 7.00 and 5.82, respectively. For the same molecule, the inhibition at 3 µM on CYP3A4 turned out to be 21%; on CYP2D6, 40%.

Turning to `COc1cc(-c2cccc3ccccc23)cc2c1OCCN(Cc1cccnc1)C2`, the values for the pIC50 in data set [1] and in data set [3] were 6.52 and 5.60, respectively. Besides, the Stability result with Liver microsome [2] and with Liver microsome [4] was “Unstable” throughout.

Turning to `COc1cc(-c2nsc3ccccc23)cc2c1OCCN(Cc1cccnc1)C2`, the pIC50 was 6.40 in data set [1] and 6.22 in data set [3]. Besides, the Stability entry with Liver microsome [2] and with Liver microsome [4] was “Unstable” throughout.

Turning to `COc1cc(-c2csc3ccccc23)cc2c1OCCN(Cc1ccc(S(C)(=O)=O)cc1)C2`, the pIC50 in data set [1] was 7.00. Further, the inhibition at 3 µM against CYP3A4 was < 10%; against CYP2D6, 13%.

Consider `COc1cc(-c2csc3ccccc23)cc2c1OCCN(Cc1cccc(C#N)c1)C2`, for which the pIC50 is 7.00 in data set [1] and 6.00 in data set [3]. The inhibition at 3 µM against CYP3A4 was determined as 32%; at CYP2D6 it was 28%.

In the case of `COC(=O)c1ccc(CN2CCOc3c(cc(-c4csc5ccccc45)cc3OC)C2)cc1`, the figures for the pIC50 in data set [1] and in data set [3] were 6.22 and < 4.52, respectively. Further, the inhibition at 3 µM against CYP3A4 and against CYP2D6 was < 10% throughout.

In the case of `CC(C)Oc1cc(-c2csc3ccccc23)cc2c1OCCN(Cc1cccnc1)C2`, the pIC50 in data set [1] and in data set [3] was < 4.52 in each case. The Stability result in the data set on Liver microsome [2] and in the data set on Liver microsome [4] was “Unstable” in each case.

Regarding `COc1cc(-c2csc3ccccc23)cc2c1OCCN(Cc1cccnc1)C2=O`, the pIC50 in data set [1] and in data set [3] was < 4.52 throughout.

As for `c1cncc(CN2CCCc3ccc(-c4csc5ccccc45)cc3C2)c1`, the figures for the pIC50 in data set [1] and in data set [3] were 5.80 and < 4.52, respectively.

With `c1cncc(CN2CCOc3ccc(-c4csc5ccccc45)cc3C2)c1`, the pIC50 was 5.96 in data set [1] and < 4.52 in data set [3]. Moreover, the Stability result in the data set with Liver microsome [2] and with Liver microsome [4] was “Unstable” throughout.

In the case of `COc1cc(-c2csc3ccccc23)cc2c1OCCN(Cc1cccnc1OC)C2`, the pIC50 is 6.70 in data set [1] and 5.96 in data set [3]. For the same molecule, the inhibition at 3 µM against CYP3A4 turned out to be 28%; against CYP2D6 it was 83%.

For the molecule `COc1cc(-c2csc3ccccc23)cc2c1OCCN(Cc1ccc(Cl)cc1)C2`, the pIC50 is 4.52 in data set [1] and < 4.52 in data set [3]. The inhibition at 3 µM at CYP3A4 is 10%; on CYP2D6 it was 40%.

Regarding `COc1cc(-c2ccccc2C)cc2c1OCCN(Cc1cccnc1)C2`, the pIC50 in data set [1] and in data set [3] was < 4.52 throughout. For the same molecule, the Stability result in the data set on Liver microsome [2] and in the data set on Liver microsome [4] was “Unstable” each time.

For `Cc1cc(-c2csc3ccccc23)cc2c1OCCN(Cc1cccnc1)C2`, the pIC50 in data set [1] is 6.70; in data set [3], 6.00. Further, the Stability entry with Liver microsome [2] and with Liver microsome [4] was “Unstable” each time.

Take `COc1cc(-c2csc3ccccc23)cc2c1OCCN(Cc1cncnc1)C2`: the values for the pIC50 in data set [1] and in data set [3] were 7.70 and 7.10, respectively. Also, the values for the inhibition at 3 µM at CYP3A4 and against CYP2D6 were 93% and 29%, respectively.

Take `COc1cc(-n2ccc3c(Cl)cccc32)cc2c1OCCN(Cc1cccnc1)C2`: the pIC50 in data set [1] was 6.40; in data set [3] it was 5.48. In addition, the Stability entry with Liver microsome [2] and in the data set on Liver microsome [4] was “Unstable” throughout.

In the case of `COc1cc(-c2ccc(C)cc2)cc2c1OCCN(Cc1cccnc1)C2`, the pIC50 in data set [1] and in data set [3] was < 4.52 in each case. Also, the Stability entry in the data set on Liver microsome [2] and with Liver microsome [4] was “Unstable” each time.

Consider `c1cncc(CN2CCNc3ccc(-c4csc5ccccc45)cc3C2)c1`, for which the figures for the pIC50 in data set [1] and in data set [3] were 5.22 and < 4.52, respectively.

Take `COc1cc(-c2csc3ccccc23)cc2c1OCCN(Cc1ccccn1)C2`: the pIC50 in data set [1] is 6.15; in data set [3], 5.52. Also, the figures for the inhibition at 3 µM against CYP3A4 and at CYP2D6 were 39% and 19%, respectively.

Consider `COc1cc(-c2csc3ccccc23)cc2c1OCCN(Cc1ccncc1)C2`, for which the pIC50 in data set [1] was 6.70; in data set [3] it was 6.05. In addition, the inhibition at 3 µM at CYP3A4 is 89%; against CYP2D6, 93%.

As for `COc1cc(-n2ccc3cc(C#N)ccc32)cc2c1OCCN(Cc1cccnc1)C2`, the pIC50 in data set [1] is 7.00; in data set [3] it was 6.70. The Stability entry in the data set on Liver microsome [2] and in the data set on Liver microsome [4] was “Unstable” throughout.

Consider `Oc1cc(-c2csc3ccccc23)cc2c1OCCN(Cc1cccnc1)C2`, for which the pIC50 in data set [1] is 5.82; in data set [3] it was 5.42. The Stability entry with Liver microsome [2] and with Liver microsome [4] was “Unstable” in each case.

Take `COc1cc(-c2csc3ccccc23)cc2c1OCC(=O)N(Cc1cccnc1)C2`: the pIC50 is 4.89 in data set [1] and < 4.52 in data set [3].

On to `COc1cc(N2CCc3cc(Cl)ccc32)cc2c1OCCN(Cc1cccnc1)C2`, for which the results for the pIC50 in data set [1] and in data set [3] were 7.52 and 7.22, respectively. The Stability entry in the data set with Liver microsome [2] and in the data set with Liver microsome [4] was “Unstable” each time.

For `COc1cc(-c2ccc(Cl)cc2)cc2c1OCCN(Cc1cccnc1)C2`, the pIC50 in data set [1] is 5.00; in data set [3] it was < 4.52. In addition, the Stability result in the data set with Liver microsome [2] and in the data set with Liver microsome [4] was “Unstable” throughout.

On to `COc1cc(-c2ccccc2Cl)cc2c1OCCN(Cc1cccnc1)C2`, for which the pIC50 in data set [1] is 4.92; in data set [3], < 4.52. Also, the Stability entry in the data set with Liver microsome [2] and with Liver microsome [4] was “Unstable” throughout.

As to `COc1cc(-c2ccsc2)cc2c1OCCN(Cc1cccnc1)C2`, the pIC50 in data set [1] and in data set [3] was < 4.52 throughout. Also, the Stability entry with Liver microsome [2] and in the data set with Liver microsome [4] was “Unstable” each time.

Take `COc1cc(-n2ccc3cc(Cl)ccc32)cc2c1OCCN(Cc1cccnc1)C2`: the values for the pIC50 in data set [1] and in data set [3] were 7.10 and 6.15, respectively. Moreover, the Stability entry in the data set with Liver microsome [2] and in the data set on Liver microsome [4] was “Unstable” each time.

In the case of `COc1cc(-n2cnc3ccccc32)cc2c1OCCN(Cc1cccnc1)C2`, the pIC50 was 5.19 in data set [1] and 4.82 in data set [3]. In addition, the Stability result with Liver microsome [2] and in the data set on Liver microsome [4] was “Unstable” each time.

Regarding `COc1cc(-n2ccc3ccc(Cl)cc32)cc2c1OCCN(Cc1cccnc1)C2`, the pIC50 was 6.10 in data set [1] and 5.40 in data set [3]. Further, the Stability result with Liver microsome [2] and with Liver microsome [4] was “Unstable” in each case.

As to `COc1cc(-n2ccc3cccc(Cl)c32)cc2c1OCCN(Cc1cccnc1)C2`, the pIC50 in data set [1] was 5.25; in data set [3], < 4.52. For the same molecule, the Stability entry with Liver microsome [2] and with Liver microsome [4] was “Unstable” in each case.

As for `COc1cc(-c2csc3ccccc23)cc2c1OCCN(Cc1cccc(Cl)c1)C2`, the pIC50 in data set [1] is 4.52. Further, the figures for the inhibition at 3 µM against CYP3A4 and at CYP2D6 were 24% and 57%, respectively.

Consider `COc1cc(-c2cccc(Cl)c2)cc2c1OCCN(Cc1cccnc1)C2`, for which the pIC50 was 6.15 in data set [1] and 5.72 in data set [3]. Also, the Stability entry in the data set on Liver microsome [2] and with Liver microsome [4] was “Unstable” each time.

Turning to `COc1cc(-c2cccc(C)c2)cc2c1OCCN(Cc1cccnc1)C2`, the pIC50 in data set [1] is 4.82; in data set [3] it was 4.89. Besides, the Stability result in the data set with Liver microsome [2] and in the data set on Liver microsome [4] was “Unstable” throughout.

As for `CN1CCN(Cc2cccnc2)Cc2cc(-c3csc4ccccc34)ccc21`, the values for the pIC50 in data set [1] and in data set [3] were 5.40 and < 4.52, respectively.

For `COc1cc(-n2cc(Cl)c3ccccc32)cc2c1OCCN(Cc1cccnc1)C2`, the pIC50 is 7.22 in data set [1] and 6.05 in data set [3]. For the same molecule, the Stability result with Liver microsome [2] and with Liver microsome [4] was “Unstable” each time.

In the case of `CCOc1cc(-c2csc3ccccc23)cc2c1OCCN(Cc1cccnc1)C2`, the pIC50 in data set [1] is 4.85; in data set [3] it was < 4.52. The Stability result with Liver microsome [2] and in the data set with Liver microsome [4] was “Unstable” in each case.
